Legend:
FM3A = assay: in vitro cytotoxicity against mouse mammary tumor in cell culture.; format: functional, cell-based
How it was run: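 Mouse mammary tumor FM3A cells in culture, used as a mammalian cytotoxicity control; EC50 determined.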

Plasmodium falciparum = assay: In vitro antimalarial activity for Plasmodium falciparum; format: functional, organism-based
How it was run: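 Chloroquine-sensitive P. falciparum FCR-3 strain cultured in vitro; EC50 determined.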

[1] = Mean of EC50 value for FM3A cells/ mean of EC50 value for Plasmodium falciparum; format: functional
How it was run: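 Selectivity is the mean EC50 against FM3A mouse mammary tumor cells divided by the mean EC50 against P. falciparum FCR-3.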

Mus musculus [2] = assay: in vivo antimalarial activity against Plasmodium berghei infected mice (Mus musculus) on intraperitoneal administration; format: functional; details: ip
How it was run: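 Mice infected with P. berghei NK 65. Compounds were prepared in olive oil at various concentrations and injected intraperitoneally into groups of five mice once daily on days 0–3, starting on the day of infection. Parasitemia was measured on day 4, and ED50/ED90 were calculated by the earlier protocol.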

Mus musculus [3] = assay: in vivo antimalarial activity against Plasmodium berghei infected mice (Mus musculus) on oral administration; format: functional
How it was run: (§1)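 Mice infected with P. berghei NK 65. Compounds were prepared in olive oil at various concentrations and given orally to groups of five mice once daily on days 0–3, starting on the day of infection. Parasitemia was read on day 4, and ED50/ED90 were derived by the earlier protocol.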

Mus musculus [4] = assay: In vivo antimalarial activity against Plasmodium berghei infected mice (Mus musculus) on oral administration; format: functional; how it was run: as §1

| SMILES | EC50 (FM3A) | EC50 (Plasmodium falciparum) | Selectivity [1] | ED50 (Mus musculus [2]) | ED90 (Mus musculus [2]) | ED90 (Mus musculus [3]) | ED50 (Mus musculus [4]) |
| --- | --- | --- | --- | --- | --- | --- | --- |
| CCCCCC1(CCCCC)OOCCCOO1 | 34 µM | 0.31 µM | 110 | 30 mg/kg | 58 mg/kg | – | – |
| C1CCCCCC2(CCCCC1)OOCCCOO2 | 8 µM | 0.025 µM | 320 | 12 mg/kg | 20 mg/kg | 40 mg/kg | 20 mg/kg |
| C1CCCCCC2(CCCCC1)OOCCCCCOO2 | 12 µM | 0.28 µM | 43 | – | – | – | – |
| CC(C)(C)C1CCC2(CC1)OOCCCOO2 | 30 µM | 0.003 µM | 10000 | 15 mg/kg | 30 mg/kg | 84 mg/kg | 52 mg/kg |
| C1CCCCCC2(CCCCC1)OOCCCCCCOO2 | 16 µM | 0.01 µM | 1600 | 160 mg/kg | > 200 mg/kg | – | – |
| C1CCCCCC2(CCCCC1)OOCCCCCCCCOO2 | 29 µM | 1.7 µM | 17 | – | – | – | – |
| CCCCCCC1(CCCCCC)OOCCCOO1 | 19 µM | 0.2 µM | 95 | 60 mg/kg | 91 mg/kg | – | – |
| C[C@@H]1CC[C@H]2[C@@H](C)C(=O)O[C@@H]3O[C@@]4(C)CC[C@@H]1[C@]32OO4 [ARTEMISININ] | – | 0.01 µM | 1000 | 5 mg/kg | 32 mg/kg | 89 mg/kg | 13 mg/kg |
| C1COOC2(OOC1)C1CC3CC(C1)CC2C3 | 58 µM | 0.05 µM | 1160 | 100 mg/kg | – | – | – |
| C1CCCCCC2(CCCCC1)OOCCCCOO2 | 17 µM | 0.1 µM | 170 | 48 mg/kg | 65 mg/kg | – | – |

Source: ChEMBL document CHEMBL1134771, “Synthesis and antimalarial activity of novel medium-sized 1,2,4,5-tetraoxacycloalkanes” (J Med Chem, 2001)
